Drawing on ChEMBL document CHEMBL1122378, “Antiallergic agents. 2. N-(1H-tetrazol-5-yl)-6-phenyl-2-pyridinecarboxamides” (1983), this text covers inhibition in vivo for 24 compounds.

Type in all cases: functional
Experiment [1] concerns Rattus norvegicus. The experiment can be described thus: Antiallergic activity against passive cutaneous anaphylaxis (PCA) in male Sprague-Dawley rats after 1.0 mg/kg oral administration. The procedure, abridged:
(§1)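 IgE antiserum raised in male Sprague-Dawley rats (ca. 200 g) by immunization with Ascaris suum extract (2 then 0.2 mg protein), bled 2 weeks after the second dose. Recipients got 0.05 mL diluted antiserum intracutaneously on the back. Blued area (product of two diameters) was read at 30 min.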

In experiment [2] the test system is Rattus norvegicus. The experiment can be described thus: Inhibition of passive cutaneous anaphylaxis in male Sprague-Dawley rats following 0.3 mg/kg p.o. administration; Not significant. Particulars: route oral. A digest of the protocol: as §1
For experiment [3], the system named is Rattus norvegicus. The experiment can be described thus: Inhibition of passive cutaneous anaphylaxis in male Sprague-Dawley rats following 1 mg/kg p.o. administration; Not significant. Particulars: route oral. A digest of the protocol:
as §1

Experiment [4] deals with Rattus norvegicus. The experiment can be described thus: Antiallergic activity against passive cutaneous anaphylaxis (PCA) in male Sprague-Dawley rats after 3.0 mg/kg oral administration. The procedure, abridged:
as §1

As usually defined, the inhibition in vivo is the relative decrease from the control value, in per cent. In the experiment with Rattus norvegicus [1], `CNc1ccc(-c2cc(C)cc(C(=O)Nc3nn[nH]n3)n2)cc1` had an inhibition in vivo at 1 mg/kg of 89%. The compound also gave an inhibition in vivo at 0.3 mg/kg in the experiment on Rattus norvegicus [2] of 36%.

As for `COc1ccc(-c2cccc(C(=O)Nc3nn[nH]n3)n2)cc1`, the inhibition in vivo at 1 mg/kg in the experiment on Rattus norvegicus [3] amounted to 12%. The compound also gave an inhibition in vivo at 3 mg/kg in the experiment on Rattus norvegicus [4] of 36%. The compound also showed an inhibition in vivo at 0.3 mg/kg with Rattus norvegicus [2] of 4%.

`CCCOc1cc(C(=O)Nc2nn[nH]n2)nc(-c2ccc(N)cc2)c1` displayed an inhibition in vivo at 1 mg/kg in the experiment on Rattus norvegicus [1] of 64%. The same compound had an inhibition in vivo at 3 mg/kg in the experiment on Rattus norvegicus [4] of 68%. Moreover, at 0.3 mg/kg the inhibition in vivo with Rattus norvegicus [2] was 7%.

The compound `CNc1ccc(-c2cc(OC)cc(C(=O)Nc3nn[nH]n3)n2)cc1` showed an inhibition in vivo at 1 mg/kg with Rattus norvegicus [3] of 35%. Besides, the inhibition in vivo at 3 mg/kg in the experiment on Rattus norvegicus [4] came to 79%.

For the compound `CCCCc1ccc(-c2cc(CC)cc(C(=O)Nc3nn[nH]n3)n2)cc1`, testing at 1 mg/kg in the experiment with Rattus norvegicus [3] gave an inhibition in vivo of 20%. In the experiment with Rattus norvegicus [4], at 3 mg/kg the inhibition in vivo was 70%.

`CCOc1cc(C(=O)Nc2nn[nH]n2)nc(-c2ccc(N)cc2)c1` registered an inhibition in vivo at 1 mg/kg in the experiment with Rattus norvegicus [1] of 52%. Also, in the experiment with Rattus norvegicus [4], 3 mg/kg produced 62% inhibition in vivo. Moreover, in the experiment with Rattus norvegicus [2], at 0.3 mg/kg the inhibition in vivo was 19%.

The compound `CCCCc1ccc(-c2cc(Cl)cc(C(=O)Nc3nn[nH]n3)n2)cc1` returned an inhibition in vivo at 1 mg/kg in the experiment with Rattus norvegicus [1] of 0%. The same compound returned an inhibition in vivo at 3 mg/kg with Rattus norvegicus [4] of 83%.

In turn, `COc1cc(C(=O)Nc2nn[nH]n2)nc(-c2ccc(C)c(C)c2)c1` had an inhibition in vivo at 1 mg/kg in the experiment on Rattus norvegicus [3] of 21%. In the experiment on Rattus norvegicus [4], this compound registered an inhibition in vivo at 3 mg/kg of 82%.

As to `Cc1ccc(-c2cc(Cl)cc(C(=O)Nc3nn[nH]n3)n2)cc1`, 1 mg/kg produced 86% inhibition in vivo in the experiment on Rattus norvegicus [1]. In addition, at 0.3 mg/kg the inhibition in vivo in the experiment on Rattus norvegicus [2] was 10%.

Consider `CCCc1ccc(-c2cc(C)cc(C(=O)Nc3nn[nH]n3)n2)cc1`, for which at 1 mg/kg the inhibition in vivo in the experiment with Rattus norvegicus [3] was 65%. Besides, the inhibition in vivo at 0.3 mg/kg in the experiment with Rattus norvegicus [2] amounted to 19%.

With `Cc1cccc(-c2cc(C)cc(C(=O)Nc3nn[nH]n3)n2)c1`, the inhibition in vivo at 1 mg/kg in the experiment on Rattus norvegicus [1] was 51%. Testing at 3 mg/kg in the experiment on Rattus norvegicus [4] gave an inhibition in vivo of 61%.

In the experiment on Rattus norvegicus [1], `Nc1ccc(-c2cccc(C(=O)Nc3nn[nH]n3)n2)cc1` displayed an inhibition in vivo at 1 mg/kg of 62%. For the same compound, in the experiment on Rattus norvegicus [4], the inhibition in vivo at 3 mg/kg was 81%. Besides, the inhibition in vivo at 0.3 mg/kg in the experiment on Rattus norvegicus [2] was found to be 11%.

As to `Cc1cc(C(=O)Nc2nn[nH]n2)nc(-c2ccc(C(C)C)cc2)c1`, in the experiment on Rattus norvegicus [1], the inhibition in vivo at 1 mg/kg is 34%. The compound further gave an inhibition in vivo at 3 mg/kg with Rattus norvegicus [4] of 100%.

Compound `Cc1ccc(-c2cc(CC(C)C)cc(C(=O)Nc3nn[nH]n3)n2)cc1` registered an inhibition in vivo at 1 mg/kg with Rattus norvegicus [3] of 9%. In the experiment with Rattus norvegicus [4], the inhibition in vivo at 3 mg/kg was determined as 52%.

`COc1ccc(-c2cc(OC)cc(C(=O)Nc3nn[nH]n3)n2)cc1` gave an inhibition in vivo at 1 mg/kg with Rattus norvegicus [3] of 25%. For the same compound, the inhibition in vivo at 3 mg/kg in the experiment on Rattus norvegicus [4] was determined as 60%.

Regarding `O=C(Nc1nn[nH]n1)c1cc(Cl)cc(-c2ccccc2)n1`, in the experiment with Rattus norvegicus [1], testing at 1 mg/kg gave an inhibition in vivo of 40%.

The compound `CCOc1cc(C(=O)Nc2nn[nH]n2)nc(-c2ccc(C)cc2)c1` came in with an inhibition in vivo at 1 mg/kg in the experiment with Rattus norvegicus [1] of 65%. This compound also displayed an inhibition in vivo at 0.3 mg/kg in the experiment with Rattus norvegicus [2] of 26%.

Take `COc1cccc(-c2cc(C)cc(C(=O)Nc3nn[nH]n3)n2)c1`: the inhibition in vivo at 1 mg/kg in the experiment with Rattus norvegicus [3] stood at 25%. Moreover, testing at 3 mg/kg with Rattus norvegicus [4] gave an inhibition in vivo of 65%.

Regarding `COc1cc(C(=O)Nc2nn[nH]n2)nc(-c2ccc(C)cc2)c1`, the inhibition in vivo at 1 mg/kg with Rattus norvegicus [1] amounted to 42%. The compound also returned an inhibition in vivo at 0.3 mg/kg in the experiment with Rattus norvegicus [2] of 16%.

`COc1cc(C(=O)Nc2nn[nH]n2)nc(-c2ccc(C(C)C)cc2)c1` returned an inhibition in vivo at 1 mg/kg in the experiment on Rattus norvegicus [1] of 54%. This compound returned an inhibition in vivo at 0.3 mg/kg with Rattus norvegicus [2] of 29%.

For the compound `CCN(CC)c1ccc(-c2cc(C)cc(C(=O)Nc3nn[nH]n3)n2)cc1`, in the experiment on Rattus norvegicus [2], 0.3 mg/kg produced 19% inhibition in vivo.

In turn, `CCc1cc(C(=O)Nc2nn[nH]n2)nc(-c2ccc(C)cc2)c1` came in with an inhibition in vivo at 0.3 mg/kg in the experiment on Rattus norvegicus [2] of 33%.

For `CCCc1ccc(-c2cc(OC)cc(C(=O)Nc3nn[nH]n3)n2)cc1`, 1 mg/kg produced 73% inhibition in vivo in the experiment with Rattus norvegicus [1]. This compound gave an inhibition in vivo at 3 mg/kg in the experiment with Rattus norvegicus [4] of 93%. The compound further showed an inhibition in vivo at 0.3 mg/kg in the experiment with Rattus norvegicus [2] of 32%.

Compound `Cc1ccc(-c2cccc(C(=O)Nc3nn[nH]n3)n2)cc1` registered an inhibition in vivo at 1 mg/kg in the experiment on Rattus norvegicus [1] of 67%. The inhibition in vivo at 0.3 mg/kg with Rattus norvegicus [2] amounted to 21%.
